# Data from the RNAGym collection of RNA variant scans (doi:10.1002/anie.201605470).
# B1: Osa-1-4 twister ribozyme (parent)
# chain: CCGCCUAACACUGCCAAUGCCGGUCCCAAGCCCGGAUAAAAGUGGAGGGGGCGG
# Variants of: B1
# Assay: self-cleavage, relative activity (ratio to wild type); higher = more cleavage; co-transcriptional
# Outline: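 A DNA template was synthesised for a 54-nucleotide twister ribozyme from Oryza sativa, with 97 % wild-type base and 1 % of each other base at each of the 48 positions downstream of the cleavage site. The ribozyme cleaved itself co-transcriptionally during 2 h of in vitro transcription at 37 °C. Reverse transcription with a template-switching oligonucleotide, PCR amplification and deep sequencing followed, and cleavage status came from reads with or without upstream sequence. Relative activity is the fraction cleaved normalised to wild type.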
row,Variant,self-cleavage
1,CCGCCUAACACUGCCGAUGCCGGUCCCAAGCCCGGAUAAAAGUGGAGGGGGCCG,0.16
2,CCGCCUAACACUGCCGAUGCCGGUCCCAAGCCCGGAUAAAAGUGGAGGGGGCAG,0.91
3,CCGCCUAACACUGCCGAUGCCGGUCCCAAGCCCGGAUAAAAGUGGAGGGGGCUG,0.71
4,CCGCCUAACACUGCCUAUGCCGGUCCCAAGCCCGGAUGAAAGUGGAGGGGGCGG,0.94
5,CCGCCUAACACUGCCUAUGCCGGUCCCAAGCCCGGAUCAAAGUGGAGGGGGCGG,1
6,CCGCCUAACACUGCCUAUGCCGGUCCCAAGCCCGGAUUAAAGUGGAGGGGGCGG,1.05
7,CCGCCUAACACUGCCUAUGCCGGUCCCAAGCCCGGAUAACAGUGGAGGGGGCGG,0.07
8,CCGCCUAACACUGCCUAUGCCGGUCCCAAGCCCGGAUAAGAGUGGAGGGGGCGG,0.38
9,CCGCCUAACACUGCCUAUGCCGGUCCCAAGCCCGGAUAAUAGUGGAGGGGGCGG,0.55
10,CCGCCUAACACUGCCGAUGCCGGUCCCAAGCCCGGAUAAAAGUGGAGGGGACGG,0.82
11,CCGCCUAACACUGCCGAUGCCGGUCCCAAGCCCGGAUAAAAGUGGAGGGGCCGG,0.22
12,CCGCCUAACACUGCCGAUGCCGGUCCCAAGCCCGGAUAAAAGUGGAGGGGUCGG,0.46
13,CCGCCUAACACUGCCGAUGCCGGUCCCAAGCCCGGAUAAAAGGGGAGGGGGCGG,0.62
14,CCGCCUAACACUGCCGAUGCCGGUCCCAAGCCCGGAUAAAAGAGGAGGGGGCGG,0.89
15,CCGCCUAACACUGCCGAUGCCGGUCCCAAGCCCGGAUAAAAGCGGAGGGGGCGG,0.53
16,CCGCCUAACACUGCCGAUGCCAGUCCCAAGCCCGGAUAAAAGUGGAGGGGGCGG,1
17,CCGCCUAACACUGCCGAUGCCUGUCCCAAGCCCGGAUAAAAGUGGAGGGGGCGG,0.82
18,CCGCCUAACACUGCCGAUGCCCGUCCCAAGCCCGGAUAAAAGUGGAGGGGGCGG,0.19
19,CCGCCUAACACUGCCGAAGCCGGUCCCAAGCCCGGAUAAAAGUGGAGGGGGCGG,0.92
20,CCGCCUAACACUGCCGAGGCCGGUCCCAAGCCCGGAUAAAAGUGGAGGGGGCGG,0.83
21,CCGCCUAACACUGCCGACGCCGGUCCCAAGCCCGGAUAAAAGUGGAGGGGGCGG,0.97
22,CCGCCUAACACUGCCUAUGCCGGUCCCUAGCCCGGAUAAAAGUGGAGGGGGCGG,0.87
23,CCGCCUAACACUGCCUAUGCCGGUCCCGAGCCCGGAUAAAAGUGGAGGGGGCGG,0.24
24,CCGCCUAACACUGCCUAUGCCGGUCCCCAGCCCGGAUAAAAGUGGAGGGGGCGG,0.91

row,Variant,self-cleavage
1,CCGCCUAACACUGCCGAUGCCGGUCCCAAGCCCGGAUAAAAGUGGAGGUGGCGG,0.3
2,CCGCCUAACACUGCCGAUGCCGGUCCCAAGCCCGGAUAAAAGUGGAGGAGGCGG,0.27
3,CCGCCUAACACUGCCGAUGCCGGUCCCAAGCCCGGAUAAAAGUGGAGGCGGCGG,0.08
4,CCGCCUAACACUCCCGAUGCCGGUCCCAAGCCCGGAUAAAAGUGGAGGGGGCGG,0.02
5,CCGCCUAACACUUCCGAUGCCGGUCCCAAGCCCGGAUAAAAGUGGAGGGGGCGG,0.04
6,CCGCCUAACACUACCGAUGCCGGUCCCAAGCCCGGAUAAAAGUGGAGGGGGCGG,0.2
7,CCGCCUAACACUGCCUAUGCCGGUCCCAAGCCCGGAUAAAUGUGGAGGGGGCGG,0.97
8,CCGCCUAACACUGCCUAUGCCGGUCCCAAGCCCGGAUAAAGGUGGAGGGGGCGG,0.36
9,CCGCCUAACACUGCCUAUGCCGGUCCCAAGCCCGGAUAAACGUGGAGGGGGCGG,0.93
10,CCGCCUAACACUGCCGAUGCCGGUCCCAAGCCCGGAUAAAACUGGAGGGGGCGG,0.62
11,CCGCCUAACACUGCCGAUGCCGGUCCCAAGCCCGGAUAAAAAUGGAGGGGGCGG,0.86
12,CCGCCUAACACUGCCGAUGCCGGUCCCAAGCCCGGAUAAAAUUGGAGGGGGCGG,0.57
13,CCGCCUAACACUGCCGAUGCCGGUCCCAAGCCCGGAUAAAAGUGGAGGGCGCGG,0.95
14,CCGCCUAACACUGCCGAUGCCGGUCCCAAGCCCGGAUAAAAGUGGAGGGAGCGG,0.77
15,CCGCCUAACACUGCCGAUGCCGGUCCCAAGCCCGGAUAAAAGUGGAGGGUGCGG,1.02
16,CCGCCUAACACUGCCGAUGCCGGUCCCAAGCCCGGAUAAAAGUGGAGGGGGCGU,0.93
17,CCGCCUAACACUGCCGAUGCCGGUCCCAAGCCCGGAUAAAAGUGGAGGGGGCGA,0.98
18,CCGCCUAACACUGCCGAUGCCGGUCCCAAGCCCGGAUAAAAGUGGAGGGGGCGC,0.99
19,CCGCCUAACACUGCCGAUGCCGAUCCCAAGCCCGGAUAAAAGUGGAGGGGGCGG,0.68
20,CCGCCUAACACUGCCGAUGCCGCUCCCAAGCCCGGAUAAAAGUGGAGGGGGCGG,0.09
21,CCGCCUAACACUGCCGAUGCCGUUCCCAAGCCCGGAUAAAAGUGGAGGGGGCGG,0.14
22,CCGCCUAACACUGCCGAUGCCGGUCCCAAGCCCGGAUAAAAGUCGAGGGGGCGG,0.96
23,CCGCCUAACACUGCCGAUGCCGGUCCCAAGCCCGGAUAAAAGUUGAGGGGGCGG,0.95
24,CCGCCUAACACUGCCGAUGCCGGUCCCAAGCCCGGAUAAAAGUAGAGGGGGCGG,0.96
